Experimental data collected from several papers.
Matrix: Caco-2

| SMILES | tested at | time | pH | endpoint | result |
| --- | --- | --- | --- | --- | --- |
| CC(C)NCC(O)COc1cccc2ccccc12 (centres unmarked) | 10 µM | 2 h | pH 7.4 | Papp B→A | 19.5 ×10⁻⁶ cm/s |
| O=C1CCC(N2Cc3c(ccc4c3OCC43CCN(Cc4ccccc4)CC3)C2=O)C(=O)N1 (centres unmarked) | 10 µM | 2 h |  | Papp | 19 ×10⁻⁶ cm/s |
| CC(C)NCC(O)COc1cccc2ccccc12 (centres unmarked) |  |  | pH 7.4 | Papp B→A | 4.2 ×10⁻⁶ cm/s |
| O=c1c2cc(Cl)c(CO)cc2[nH]c(=S)n1Cc1cncnc1 | 10 µM | 90 min | pH 7.4 | Papp B→A | 27 ×10⁻⁶ cm/s |
| C[C@H]1O[C@@H](O[C@H]2[C@@H](O)C[C@H](O[C@H]3[C@@H](O)C[C@H](O[C@H]4CC[C@@]5(C)[C@H](CC[C@@H]6[C@@H]5C[C@@H](O)[C@]5(C)[C@@H](C7=CC(=O)OC7)CC[C@]65O)C4)O[C@@H]3C)O[C@@H]2C)C[C@H](O)[C@@H]1O |  |  | pH 7.4 | Papp A→B | 1.4 ×10⁻⁶ cm/s |
| CC(c1cncnc1)n1c(=S)[nH]c2ccc(Cl)cc2c1=O (centres unmarked) | 10 µM | 90 min | pH 7.4 | Papp A→B | 45.7 ×10⁻⁶ cm/s |
| C/C=C1/CN2CC[C@@]34c5cc(O)ccc5N(C)[C@]35OC[C@@]4(C(=O)OC)[C@H]1C[C@H]25 | 10 µM | 2 h | pH 7.4 | Papp A→B | 28.2 ×10⁻⁶ cm/s |
| CC(=O)c1c(C)c2cnc(Nc3ccc(C4CCN(CCS(C)(=O)=O)CC4)cn3)nc2n(C2CCCC2)c1=O | 10 µM |  |  | Papp A→B | 15.4 ×10⁻⁶ cm/s |
